Results taken from ChEMBL document CHEMBL1134325, “Diaminoindanes as microsomal triglyceride transfer protein inhibitors” (J Med Chem, 2001).
“And” between values parts separate entries of the source, which are not always exact repeats. Identical values can stand only once.

How the values were obtained:
[1] = biological target: T1, Microsomal triglyceride transfer protein large subunit (Homo sapiens, UniProt P55157); assay: In vitro inhibitory activity against MTP using MTP transfer assay
T1 sequence (P55157 whole entry): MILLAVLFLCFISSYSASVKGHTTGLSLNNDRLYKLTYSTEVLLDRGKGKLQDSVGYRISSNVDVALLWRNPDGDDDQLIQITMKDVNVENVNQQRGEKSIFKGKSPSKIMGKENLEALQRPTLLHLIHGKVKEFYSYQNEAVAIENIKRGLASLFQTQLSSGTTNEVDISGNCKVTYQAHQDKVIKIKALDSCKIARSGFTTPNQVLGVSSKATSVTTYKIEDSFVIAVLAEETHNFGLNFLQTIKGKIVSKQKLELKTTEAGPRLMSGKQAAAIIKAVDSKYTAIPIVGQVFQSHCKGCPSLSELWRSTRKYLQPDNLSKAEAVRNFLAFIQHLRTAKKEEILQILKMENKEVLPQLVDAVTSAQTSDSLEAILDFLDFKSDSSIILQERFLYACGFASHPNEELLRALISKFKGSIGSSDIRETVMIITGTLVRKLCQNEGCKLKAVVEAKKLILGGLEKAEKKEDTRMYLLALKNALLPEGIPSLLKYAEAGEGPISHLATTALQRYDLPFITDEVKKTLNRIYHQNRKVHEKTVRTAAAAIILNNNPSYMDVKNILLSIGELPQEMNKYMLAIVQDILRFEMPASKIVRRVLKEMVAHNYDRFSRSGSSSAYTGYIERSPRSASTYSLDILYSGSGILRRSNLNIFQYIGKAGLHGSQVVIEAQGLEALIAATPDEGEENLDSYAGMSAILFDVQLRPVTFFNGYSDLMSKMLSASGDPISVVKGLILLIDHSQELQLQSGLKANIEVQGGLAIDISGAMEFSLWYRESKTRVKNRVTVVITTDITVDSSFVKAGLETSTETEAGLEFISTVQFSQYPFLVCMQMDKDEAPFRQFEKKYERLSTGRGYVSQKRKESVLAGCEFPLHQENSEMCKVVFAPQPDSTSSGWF

[2] = biological target: Apolipoprotein B-100 (Homo sapiens) (UniProt P04114); assay: Inhibition of apolipoprotein B (apoB) secreted by human hepatoma cells (Hep G2) at 100 nM
Canis familiaris [3] = assay: Inhibition of plasma total triglycerides in the normolipidemic dogs after day 4 of oral administration of 5 mg/kg/day.; assay type: functional, Canis lupus familiaris
Canis familiaris [4] = assay: Inhibition of plasma total triglycerides in the normolipidemic dogs after day 3 of oral administration of 10 mg/kg/day.; assay type: functional, Canis lupus familiaris
Canis familiaris [5] = assay: Inhibition of plasma total triglycerides in the normolipidemic dogs after day 3 of oral administration of 5 mg/kg/day.; assay type: functional, Canis lupus familiaris
Canis familiaris [6] = assay: Inhibition of plasma total triglycerides in the normolipidemic dogs after day 4 of oral administration of 10 mg/kg/day. Values in the parentheses indicate mean percent inhibition for drug treated dogs.; assay type: functional, Canis lupus familiaris
Canis familiaris [7] = assay: Inhibition of plasma total cholesterol in the normolipidemic dogs after day 0 of oral administration of 10 mg/kg/day.; assay type: functional, Canis lupus familiaris
Method in brief: (§1)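 Normolipidemic dogs dosed once daily for 4 days by oral gavage, compound suspended in cornstarch vehicle. Plasma sampled 24 h after dosing on days 0, 2, 3 and 4, assayed for triglycerides and total cholesterol (mg/dL). Mean percent inhibition versus day-0 level is given for treated dogs; n = 6 per group; significance by one-way ANOVA, p < 0.05.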

Canis familiaris [8] = assay: Inhibition of plasma total cholesterol in the normolipidemic dogs after day 0 of oral administration of 5 mg/kg/day.; assay type: functional, Canis lupus familiaris; method in brief: as §1
Canis familiaris [9] = assay: Inhibition of plasma total cholesterol in the normolipidemic dogs after day 2 of oral administration of 10 mg/kg/day.; assay type: functional, Canis lupus familiaris; method in brief: as §1
Canis familiaris [10] = assay: Inhibition of plasma total cholesterol in the normolipidemic dogs after day 2 of oral administration of 5 mg/kg/day.; assay type: functional, Canis lupus familiaris; method in brief: as §1
Canis familiaris [11] = assay: Inhibition of plasma total cholesterol in the normolipidemic dogs after day 3 of oral administration of 10 mg/kg/day.; assay type: functional, Canis lupus familiaris; method in brief: as §1
Canis familiaris [12] = assay: Inhibition of plasma total cholesterol in the normolipidemic dogs after day 3 of oral administration of 5 mg/kg/day.; assay type: functional, Canis lupus familiaris; method in brief: as §1
Canis familiaris [13] = assay: Inhibition of plasma total cholesterol in the normolipidemic dogs after day 4 of oral administration of 10 mg/kg/day. Values in the parentheses indicate mean percent inhibition for drug treated dogs.; assay type: functional, Canis lupus familiaris; method in brief: as §1
Canis familiaris [14] = assay: Inhibition of plasma total cholesterol in the normolipidemic dogs after day 4 of oral administration of 5 mg/kg/day. Values in the parentheses indicate mean percent inhibition for drug treated dogs.; assay type: functional, Canis lupus familiaris; method in brief: as §1
Canis familiaris [15] = assay: Inhibition of plasma total triglycerides in the normolipidemic dogs after day 0 of oral administration of 10 mg/kg/day.; assay type: functional, Canis lupus familiaris; method in brief: as §1
Canis familiaris [16] = assay: Inhibition of plasma total triglycerides in the normolipidemic dogs after day 0 of oral administration of 5 mg/kg/day.; assay type: functional, Canis lupus familiaris; method in brief: as §1
Canis familiaris [17] = assay: Inhibition of plasma total triglycerides in the normolipidemic dogs after day 2 of oral administration of 10 mg/kg/day.; assay type: functional, Canis lupus familiaris; method in brief: as §1
Rattus norvegicus [18] = assay: Inhibition of total cholesterol in normolipidemic rats after 24 hr of 10 mg/kg oral dosing; no significant change; assay type: functional, organism-based; set-up: dose 10 mg/kg
Method in brief: (§2)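 Overnight-fasted normolipidemic rats received a single oral dose in cornstarch vehicle. Blood was drawn at 2, 6 and 24 h post-dose and assayed for triglycerides and total cholesterol, with free access to food after the 6 h sample. Value is mean percent inhibition versus a separate vehicle-treated group, unpaired t test p < 0.05, NS = no significant change, N = 6.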

Rattus norvegicus [19] = assay: Inhibition of plasma triglycerides in normolipidemic rats after 2 hr of 10 mg/kg oral dosing; assay type: functional; method in brief: as §2
Rattus norvegicus [20] = assay: Inhibition of plasma triglycerides in normolipidemic rats after 2 hr of 50 mg/kg oral dosing; assay type: functional; method in brief: as §2
Rattus norvegicus [21] = assay: Inhibition of plasma triglycerides in normolipidemic rats after 6 hr of 10 mg/kg oral dosing; assay type: functional; method in brief: as §2
Rattus norvegicus [22] = assay: Inhibition of plasma triglycerides in normolipidemic rats after 6 hr of 50 mg/kg oral dosing; assay type: functional; method in brief: as §2
Rattus norvegicus [23] = assay: Inhibition of total cholesterol in normolipidemic rats after 2 hr of 10 mg/kg oral dosing; assay type: functional; method in brief: as §2
Rattus norvegicus [24] = assay: Inhibition of total cholesterol in normolipidemic rats after 2 hr of 50 mg/kg oral dosing; assay type: functional; method in brief: as §2
Rattus norvegicus [25] = assay: Inhibition of total cholesterol in normolipidemic rats after 6 hr of 10 mg/kg oral dosing; assay type: functional; method in brief: as §2
Rattus norvegicus [26] = assay: Inhibition of total cholesterol in normolipidemic rats after 6 hr of 50 mg/kg oral dosing; assay type: functional; method in brief: as §2
Rattus norvegicus [27] = assay: Inhibition of plasma triglycerides in normolipidemic rats after 24 hr of 10 mg/kg oral dosing; no significant change; assay type: functional, organism-based; set-up: dose 10 mg/kg; method in brief: as §2
Rattus norvegicus [28] = assay: Inhibition of plasma triglycerides in normolipidemic rats after 24 h of 50 mg/kg oral dosing; no significant change; assay type: functional, organism-based; set-up: dose 50 mg/kg; method in brief: as §2
Canis familiaris [29] = assay: Inhibition of plasma total triglycerides in the normolipidemic dogs after day 2 of oral administration of 5 mg/kg/day.; assay type: functional, Canis lupus familiaris; method in brief: as §1
Rattus norvegicus [30] = assay: Inhibition of total cholesterol in normolipidemic rats after 24 hr of 50 mg/kg oral dosing; assay type: functional; method in brief: as §2
Canis familiaris [31] = assay: Inhibition of plasma total triglycerides in the normolipidemic dogs after day 4 of oral administration of 5 mg/kg/day; assay type: functional, Canis lupus familiaris
Canis familiaris [32] = assay: Inhibition of plasma total cholesterol in the normolipidemic dogs after day 2 of oral administration of 5 mg/kg/ day.; assay type: functional, Canis lupus familiaris; method in brief: as §1
Canis familiaris [33] = assay: Inhibition of plasma total cholesterol in the normolipidemic dogs after day 4 of oral administration of 5 mg/kg/day; assay type: functional, Canis lupus familiaris; method in brief: as §1
Rattus norvegicus [34] = assay: Inhibition of total cholesterol in normolipidemic rats after 24 hr of 5 mg/kg oral dosing; no significant change; assay type: functional, organism-based; set-up: dose 5 mg/kg; method in brief: as §2
Rattus norvegicus [35] = assay: Inhibition of plasma triglycerides in normolipidemic rats after 24 hr of 50 mg/kg oral dosing; assay type: functional; method in brief: as §2
Rattus norvegicus [36] = assay: Inhibition of total cholesterol in normolipidemic rats after 2 h of 5 mg/kg oral dosing; assay type: functional; conditions: 5 mg/kg; method in brief: as §2
Rattus norvegicus [37] = assay: Inhibition of total cholesterol in normolipidemic rats after 6 hr of 5 mg/kg oral dosing; assay type: functional; conditions: 5 mg/kg; method in brief: as §2

Sequence of Apolipoprotein B-100 (Homo sapiens) (P04114 whole entry): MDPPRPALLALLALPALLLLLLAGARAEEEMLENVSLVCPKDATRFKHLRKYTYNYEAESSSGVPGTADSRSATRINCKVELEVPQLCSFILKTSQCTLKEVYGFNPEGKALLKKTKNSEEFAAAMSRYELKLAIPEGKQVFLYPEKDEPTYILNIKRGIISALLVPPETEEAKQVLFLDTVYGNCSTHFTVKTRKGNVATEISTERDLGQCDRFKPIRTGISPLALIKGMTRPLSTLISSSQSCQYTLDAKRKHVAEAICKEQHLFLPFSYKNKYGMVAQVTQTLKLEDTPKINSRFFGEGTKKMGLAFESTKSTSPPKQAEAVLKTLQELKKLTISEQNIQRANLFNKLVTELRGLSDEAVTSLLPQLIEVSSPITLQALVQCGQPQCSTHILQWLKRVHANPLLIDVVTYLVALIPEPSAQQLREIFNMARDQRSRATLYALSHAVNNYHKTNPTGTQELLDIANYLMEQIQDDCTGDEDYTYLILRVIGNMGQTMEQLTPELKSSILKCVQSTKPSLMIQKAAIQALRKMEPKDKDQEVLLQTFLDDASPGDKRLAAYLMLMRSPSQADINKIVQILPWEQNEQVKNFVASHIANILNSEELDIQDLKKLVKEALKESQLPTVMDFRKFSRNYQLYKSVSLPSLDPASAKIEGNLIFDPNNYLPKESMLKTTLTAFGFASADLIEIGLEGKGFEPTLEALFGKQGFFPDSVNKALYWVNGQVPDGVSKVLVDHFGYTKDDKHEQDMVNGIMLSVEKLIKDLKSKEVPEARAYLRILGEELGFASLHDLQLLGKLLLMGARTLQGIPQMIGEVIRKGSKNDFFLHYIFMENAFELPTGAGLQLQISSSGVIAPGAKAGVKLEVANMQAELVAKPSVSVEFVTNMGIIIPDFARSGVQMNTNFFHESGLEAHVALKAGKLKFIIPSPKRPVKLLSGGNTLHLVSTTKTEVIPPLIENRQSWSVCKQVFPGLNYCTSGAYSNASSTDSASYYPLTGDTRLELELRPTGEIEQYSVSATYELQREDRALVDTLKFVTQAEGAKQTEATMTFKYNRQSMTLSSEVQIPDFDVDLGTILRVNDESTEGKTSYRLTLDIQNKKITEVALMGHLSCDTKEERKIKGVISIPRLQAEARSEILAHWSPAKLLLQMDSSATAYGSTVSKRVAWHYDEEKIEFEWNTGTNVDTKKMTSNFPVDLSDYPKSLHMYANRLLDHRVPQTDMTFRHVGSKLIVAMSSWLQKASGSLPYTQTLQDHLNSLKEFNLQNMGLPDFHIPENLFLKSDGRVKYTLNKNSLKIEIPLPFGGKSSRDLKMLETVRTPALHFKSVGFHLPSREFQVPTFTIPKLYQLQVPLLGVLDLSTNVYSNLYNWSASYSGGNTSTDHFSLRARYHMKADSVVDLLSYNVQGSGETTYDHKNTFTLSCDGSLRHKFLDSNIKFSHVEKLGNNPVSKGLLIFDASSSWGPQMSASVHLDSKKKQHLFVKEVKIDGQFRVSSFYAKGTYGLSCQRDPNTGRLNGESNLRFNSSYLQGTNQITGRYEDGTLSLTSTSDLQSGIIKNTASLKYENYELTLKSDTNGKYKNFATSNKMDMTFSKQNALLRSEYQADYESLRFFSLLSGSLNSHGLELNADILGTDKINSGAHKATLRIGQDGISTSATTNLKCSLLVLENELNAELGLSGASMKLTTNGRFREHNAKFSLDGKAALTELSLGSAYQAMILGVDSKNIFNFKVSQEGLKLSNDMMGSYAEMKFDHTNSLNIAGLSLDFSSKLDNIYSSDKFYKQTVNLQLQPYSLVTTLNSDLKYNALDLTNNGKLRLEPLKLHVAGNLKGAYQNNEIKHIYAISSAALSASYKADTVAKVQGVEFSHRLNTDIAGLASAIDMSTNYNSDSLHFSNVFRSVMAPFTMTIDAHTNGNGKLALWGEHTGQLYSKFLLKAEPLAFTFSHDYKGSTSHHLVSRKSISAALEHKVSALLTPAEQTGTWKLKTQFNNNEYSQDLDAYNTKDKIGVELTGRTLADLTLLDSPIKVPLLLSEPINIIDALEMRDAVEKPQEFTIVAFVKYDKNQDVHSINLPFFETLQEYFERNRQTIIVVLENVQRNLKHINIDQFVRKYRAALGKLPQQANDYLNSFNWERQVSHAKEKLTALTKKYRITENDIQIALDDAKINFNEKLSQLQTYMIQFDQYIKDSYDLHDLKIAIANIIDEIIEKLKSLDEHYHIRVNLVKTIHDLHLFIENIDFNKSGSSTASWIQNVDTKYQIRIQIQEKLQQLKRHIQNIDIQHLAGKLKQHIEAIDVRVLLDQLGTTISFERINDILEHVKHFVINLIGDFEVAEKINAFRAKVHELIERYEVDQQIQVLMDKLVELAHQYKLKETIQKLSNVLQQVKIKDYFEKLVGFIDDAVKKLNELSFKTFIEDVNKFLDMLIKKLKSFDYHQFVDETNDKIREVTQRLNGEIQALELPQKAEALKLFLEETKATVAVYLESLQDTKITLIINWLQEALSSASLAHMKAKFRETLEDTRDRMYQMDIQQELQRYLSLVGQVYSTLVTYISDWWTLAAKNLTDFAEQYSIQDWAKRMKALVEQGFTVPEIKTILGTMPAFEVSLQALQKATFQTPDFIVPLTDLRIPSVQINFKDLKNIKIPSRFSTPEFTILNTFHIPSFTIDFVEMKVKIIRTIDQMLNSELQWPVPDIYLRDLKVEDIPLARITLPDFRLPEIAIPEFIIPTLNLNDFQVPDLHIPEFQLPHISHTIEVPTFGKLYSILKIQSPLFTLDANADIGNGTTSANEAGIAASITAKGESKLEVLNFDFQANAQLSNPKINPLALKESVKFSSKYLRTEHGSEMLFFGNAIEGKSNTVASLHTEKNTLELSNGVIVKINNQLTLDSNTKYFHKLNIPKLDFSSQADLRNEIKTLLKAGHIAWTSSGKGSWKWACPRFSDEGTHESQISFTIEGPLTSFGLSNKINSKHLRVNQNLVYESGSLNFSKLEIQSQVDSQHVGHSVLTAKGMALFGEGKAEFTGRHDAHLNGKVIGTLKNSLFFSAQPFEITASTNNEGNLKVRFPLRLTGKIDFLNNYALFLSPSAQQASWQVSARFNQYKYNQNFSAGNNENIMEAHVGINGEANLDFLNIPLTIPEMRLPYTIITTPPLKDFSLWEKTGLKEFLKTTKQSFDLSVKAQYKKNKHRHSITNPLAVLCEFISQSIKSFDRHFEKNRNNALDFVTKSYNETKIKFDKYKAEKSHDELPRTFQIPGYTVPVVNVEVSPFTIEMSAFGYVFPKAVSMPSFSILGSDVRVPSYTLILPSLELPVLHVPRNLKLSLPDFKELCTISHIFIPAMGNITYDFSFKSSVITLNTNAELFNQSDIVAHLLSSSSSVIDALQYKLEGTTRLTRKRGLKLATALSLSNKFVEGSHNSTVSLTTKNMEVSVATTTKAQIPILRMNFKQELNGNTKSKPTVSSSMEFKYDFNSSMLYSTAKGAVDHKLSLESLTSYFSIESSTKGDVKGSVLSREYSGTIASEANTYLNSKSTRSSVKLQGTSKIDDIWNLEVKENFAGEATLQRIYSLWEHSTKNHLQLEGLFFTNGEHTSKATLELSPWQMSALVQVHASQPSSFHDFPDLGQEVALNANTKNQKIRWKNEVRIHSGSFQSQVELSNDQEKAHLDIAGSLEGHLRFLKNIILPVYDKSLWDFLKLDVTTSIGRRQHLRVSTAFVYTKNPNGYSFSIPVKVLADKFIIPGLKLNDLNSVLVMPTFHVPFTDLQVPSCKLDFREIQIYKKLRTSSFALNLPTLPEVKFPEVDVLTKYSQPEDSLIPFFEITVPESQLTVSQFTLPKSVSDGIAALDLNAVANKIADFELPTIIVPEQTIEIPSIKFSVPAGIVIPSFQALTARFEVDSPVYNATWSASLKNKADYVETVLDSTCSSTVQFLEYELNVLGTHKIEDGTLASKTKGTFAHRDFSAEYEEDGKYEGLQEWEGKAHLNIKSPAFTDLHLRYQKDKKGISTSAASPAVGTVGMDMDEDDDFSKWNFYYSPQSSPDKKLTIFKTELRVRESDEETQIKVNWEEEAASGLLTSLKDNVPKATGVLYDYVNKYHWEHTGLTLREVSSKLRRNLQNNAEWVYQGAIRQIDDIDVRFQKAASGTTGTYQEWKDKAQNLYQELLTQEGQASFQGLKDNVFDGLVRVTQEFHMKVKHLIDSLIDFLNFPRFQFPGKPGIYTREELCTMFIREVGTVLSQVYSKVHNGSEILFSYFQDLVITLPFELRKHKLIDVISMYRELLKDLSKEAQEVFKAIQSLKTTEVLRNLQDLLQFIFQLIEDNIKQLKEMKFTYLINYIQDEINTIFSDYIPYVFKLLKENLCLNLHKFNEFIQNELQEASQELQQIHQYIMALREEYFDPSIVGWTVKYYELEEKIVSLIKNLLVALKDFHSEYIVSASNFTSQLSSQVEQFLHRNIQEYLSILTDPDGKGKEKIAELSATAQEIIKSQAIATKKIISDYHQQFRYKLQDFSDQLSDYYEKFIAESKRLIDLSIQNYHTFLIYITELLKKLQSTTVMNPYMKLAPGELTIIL

**Q.** For `Cc1cccc(C(=O)Nc2ccc3c(c2)C[C@H](NCc2ccccn2)C3)c1-c1ccc(C(F)(F)F)cc1`, which IC50 [1] is on record?
**A.** 410 nM

**Q.** What about the inhibition [2] of the same compound?
**A.** 30%

**Q.** For `Cc1cccc(C(=O)Nc2ccc3c(c2)C[C@@H](NCc2ccccn2)C3)c1-c1ccc(C(F)(F)F)cc1`, which IC50 [1] is on record?
**A.** 100 nM

**Q.** And the Lipid level (Canis familiaris [3])?
**A.** 32 mg/dL

**Q.** What about the Lipid level (Canis familiaris [4]) of the same compound?
**A.** <27 mg/dL

**Q.** What about the Lipid level (Canis familiaris [5]) of the same compound?
**A.** 41 mg/dL

**Q.** And the Lipid level (Canis familiaris [6])?
**A.** <23 mg/dL

**Q.** And the Lipid level (Canis familiaris [7])?
**A.** 125 mg/dL

**Q.** What about the Lipid level (Canis familiaris [8]) of the same compound?
**A.** 130 mg/dL

**Q.** What about the Lipid level (Canis familiaris [9]) of the same compound?
**A.** <69 mg/dL

**Q.** What about the Lipid level (Canis familiaris [10]) of the same compound?
**A.** <110 mg/dL

**Q.** And the Lipid level (Canis familiaris [11])?
**A.** <54 mg/dL

**Q.** What about the Lipid level (Canis familiaris [12]) of the same compound?
**A.** <99 mg/dL

**Q.** What about the Lipid level (Canis familiaris [13]) of the same compound?
**A.** <36 mg/dL

**Q.** And the Lipid level (Canis familiaris [14])?
**A.** <94 mg/dL

**Q.** And the Lipid level (Canis familiaris [15])?
**A.** 46 mg/dL

**Q.** What about the Lipid level (Canis familiaris [16]) of the same compound?
**A.** 36 mg/dL

**Q.** And the Lipid level (Canis familiaris [17])?
**A.** <26 mg/dL

**Q.** What about the NS (Rattus norvegicus [18]) of the same compound?
**A.** no significant change

**Q.** And the Reduction (Rattus norvegicus [19])?
**A.** 86%

**Q.** And the Reduction (Rattus norvegicus [20])?
**A.** 91%

**Q.** And the Reduction (Rattus norvegicus [21])?
**A.** 47%

**Q.** And the Reduction (Rattus norvegicus [22])?
**A.** 88%

**Q.** What about the Reduction (Rattus norvegicus [23]) of the same compound?
**A.** 34%

**Q.** And the Reduction (Rattus norvegicus [24])?
**A.** 40%

**Q.** What about the Reduction (Rattus norvegicus [25]) of the same compound?
**A.** 35%

**Q.** What about the Reduction (Rattus norvegicus [26]) of the same compound?
**A.** 57%

**Q.** And the NS (Rattus norvegicus [27])?
**A.** no significant change

**Q.** And the NS (Rattus norvegicus [28])?
**A.** no significant change

**Q.** What about the Lipid level (Canis familiaris [29]) of the same compound?
**A.** 38 mg/dL

**Q.** What about the Reduction (Rattus norvegicus [30]) of the same compound?
**A.** 29%

**Q.** Which results are given for `Cc1cccc(C(=O)Nc2ccc3c(c2)C[C@H](NS(=O)(=O)c2cccs2)C3)c1-c1ccc(C(F)(F)F)cc1`?
**A.** IC50 [1]: 50 nM; Lipid level (Canis familiaris [5]): <24 mg/dL; Lipid level (Canis familiaris [31]): <20 mg/dL; Lipid level (Canis familiaris [8]): 120 mg/dL; Lipid level (Canis familiaris [32]): <81 mg/dL; Lipid level (Canis familiaris [12]): <72 mg/dL; Lipid level (Canis familiaris [33]): <70 mg/dL; Lipid level (Canis familiaris [16]): 31 mg/dL; NS (Rattus norvegicus [18]): no significant change; NS (Rattus norvegicus [34]): no significant change; Reduction (Rattus norvegicus [19]): 83%; Reduction (Rattus norvegicus [20]; 50 mg/kg): 88% and 83%; Reduction (Rattus norvegicus [35]): 76%; Reduction (Rattus norvegicus [21]): 56%; Reduction (Rattus norvegicus [22]; 50 mg/kg): 83% and 56%; Reduction (Rattus norvegicus [23]): 26%; Reduction (Rattus norvegicus [36]): 25% and 23%; Reduction (Rattus norvegicus [25]): 39%; Reduction (Rattus norvegicus [37]): 50% and 34%; NS (Rattus norvegicus [27]): no significant change; Lipid level (Canis familiaris [29]): <24 mg/dL
